Experimental data pooled from the literature.
Lines come from different studies, so protocols differ. ≈ marks a conversion by molar mass, not a printed value.
Organism: Klebsiella pneumoniae

`COc1cc(C=Nc2ccccc2Br)ccc1O` gave an inhibition zone of 14.7 mm (microbial growth, disc diffusion; 2000 µg/mL, 24 h).
`C[C@H]1COc2c(N3CCN(C)CC3)c(F)cc3c(=O)c(C(=O)O)cn1c23` has an MBC of 0.06 µg/mL (≈ 0.166 µM) (microbial killing; ATCC27736).
With `O=C(O)c1cn(C2CC2)c2cc(N3CCNCC3)c(F)cc2c1=O` the MIC was 32 µM (microbial growth; ATCC700603).
For `Cc1[nH]c(C(=O)Nc2ccc(C(=O)NCC(=O)O)cc2N2CCNCC2)c(Cl)c1Cl.Cl`, the MIC was greater than 32 µg/mL (microbial growth, broth dilution; ATCC700603).
`CN(C)c1cc(NC(=O)CNC(C)(C)C)c(O)c2c1C[C@H]1C[C@H]3[C@H](N(C)C)C(O)=C(C(N)=O)C(=O)[C@@]3(O)C(O)=C1C2=O` has an MIC of 0.5 µg/mL (microbial growth, broth dilution).
`C[C@@H](O)[C@H]1C(=O)N2C(C(=O)O)=C(S[C@@H]3CN[C@H](C(=O)N(C)C)C3)[C@H](C)[C@H]12` has an MIC90 of 1020 µg/mL (≈ 2670 µM) (microbial growth, broth dilution; clinical isolate).
`CC(C)(C)OC(=O)N1CCN(c2cc(C(=O)NCC(=O)O)ccc2NC(=O)c2cc(Br)c(Br)[nH]2)CC1` gave an MIC of greater than 32 µg/mL (microbial growth, broth dilution; ATCC700603).
For `COc1cc(C=Nc2ccc(Cl)cc2Cl)ccc1O`, the inhibition zone was 15 mm (microbial growth, disc diffusion; 2000 µg/mL, 24 h).
For `CCC(C)CCCC(=O)N[C@@H](CCN)C(=O)N[C@H](C(=O)N[C@@H](CCN)C(=O)N[C@H]1CCNC(=O)[C@H]([C@@H](C)O)NC(=O)[C@H](CCN)NC(=O)[C@H](CCN)NC(=O)[C@H](CC(C)C)NC(=O)[C@@H](CC(C)C)NC(=O)[C@H](CCN)NC1=O)[C@@H](C)O` (stereo partly drawn), the MIC was 0.5 µg/mL (microbial growth, broth dilution).
For `CC(C)(O/N=C(\C(=O)N[C@@H]1C(=O)N2C(C(=O)[O-])=C(C[n+]3ccccc3)CS[C@H]12)c1csc(N)n1)C(=O)O`, the MIC was greater than 128 µg/mL (microbial growth, broth dilution; 20 h, clinical isolate).
`COc1cc(C=Nc2cccc(O)c2)ccc1O` gave an inhibition zone of 15.5 mm (microbial growth, disc diffusion; 2000 µg/mL, 24 h).
`Cc1[nH]c(C(=O)Nc2ccc(C(=O)NCC(=O)O)cc2N2CC[C@H](N)C2)c(Cl)c1Cl.Cl` has an MIC of greater than 32 µg/mL (microbial growth, broth dilution; ATCC700603).
